E coli WT exp = blocks growth of wild type E. coli BW25113. OD600 absorbance. growth inhibition, % at 100 µM. actives 0.15% (n = 98,000). AID 710;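 active = growth inhibition above about 50% at one test dose, limit read from the data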;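 also: growth measured after 20 h incubation at 37 °C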
Cav3 T inh = human Cav3.2 channel inhibition, primary screen; O95180; Cav3.2-expressing cells, Fluo-4 calcium fluorescence FDSS; active compounds read low; B-score at 10 µM; actives 4% (n = 100,000); AID 449739;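 active = single-dose well whose peak fluorescence ratio is a statistical outlier from its plate by either plate-standardised score or position-corrected B-score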
Target sequence (O95180 whole entry, looked up): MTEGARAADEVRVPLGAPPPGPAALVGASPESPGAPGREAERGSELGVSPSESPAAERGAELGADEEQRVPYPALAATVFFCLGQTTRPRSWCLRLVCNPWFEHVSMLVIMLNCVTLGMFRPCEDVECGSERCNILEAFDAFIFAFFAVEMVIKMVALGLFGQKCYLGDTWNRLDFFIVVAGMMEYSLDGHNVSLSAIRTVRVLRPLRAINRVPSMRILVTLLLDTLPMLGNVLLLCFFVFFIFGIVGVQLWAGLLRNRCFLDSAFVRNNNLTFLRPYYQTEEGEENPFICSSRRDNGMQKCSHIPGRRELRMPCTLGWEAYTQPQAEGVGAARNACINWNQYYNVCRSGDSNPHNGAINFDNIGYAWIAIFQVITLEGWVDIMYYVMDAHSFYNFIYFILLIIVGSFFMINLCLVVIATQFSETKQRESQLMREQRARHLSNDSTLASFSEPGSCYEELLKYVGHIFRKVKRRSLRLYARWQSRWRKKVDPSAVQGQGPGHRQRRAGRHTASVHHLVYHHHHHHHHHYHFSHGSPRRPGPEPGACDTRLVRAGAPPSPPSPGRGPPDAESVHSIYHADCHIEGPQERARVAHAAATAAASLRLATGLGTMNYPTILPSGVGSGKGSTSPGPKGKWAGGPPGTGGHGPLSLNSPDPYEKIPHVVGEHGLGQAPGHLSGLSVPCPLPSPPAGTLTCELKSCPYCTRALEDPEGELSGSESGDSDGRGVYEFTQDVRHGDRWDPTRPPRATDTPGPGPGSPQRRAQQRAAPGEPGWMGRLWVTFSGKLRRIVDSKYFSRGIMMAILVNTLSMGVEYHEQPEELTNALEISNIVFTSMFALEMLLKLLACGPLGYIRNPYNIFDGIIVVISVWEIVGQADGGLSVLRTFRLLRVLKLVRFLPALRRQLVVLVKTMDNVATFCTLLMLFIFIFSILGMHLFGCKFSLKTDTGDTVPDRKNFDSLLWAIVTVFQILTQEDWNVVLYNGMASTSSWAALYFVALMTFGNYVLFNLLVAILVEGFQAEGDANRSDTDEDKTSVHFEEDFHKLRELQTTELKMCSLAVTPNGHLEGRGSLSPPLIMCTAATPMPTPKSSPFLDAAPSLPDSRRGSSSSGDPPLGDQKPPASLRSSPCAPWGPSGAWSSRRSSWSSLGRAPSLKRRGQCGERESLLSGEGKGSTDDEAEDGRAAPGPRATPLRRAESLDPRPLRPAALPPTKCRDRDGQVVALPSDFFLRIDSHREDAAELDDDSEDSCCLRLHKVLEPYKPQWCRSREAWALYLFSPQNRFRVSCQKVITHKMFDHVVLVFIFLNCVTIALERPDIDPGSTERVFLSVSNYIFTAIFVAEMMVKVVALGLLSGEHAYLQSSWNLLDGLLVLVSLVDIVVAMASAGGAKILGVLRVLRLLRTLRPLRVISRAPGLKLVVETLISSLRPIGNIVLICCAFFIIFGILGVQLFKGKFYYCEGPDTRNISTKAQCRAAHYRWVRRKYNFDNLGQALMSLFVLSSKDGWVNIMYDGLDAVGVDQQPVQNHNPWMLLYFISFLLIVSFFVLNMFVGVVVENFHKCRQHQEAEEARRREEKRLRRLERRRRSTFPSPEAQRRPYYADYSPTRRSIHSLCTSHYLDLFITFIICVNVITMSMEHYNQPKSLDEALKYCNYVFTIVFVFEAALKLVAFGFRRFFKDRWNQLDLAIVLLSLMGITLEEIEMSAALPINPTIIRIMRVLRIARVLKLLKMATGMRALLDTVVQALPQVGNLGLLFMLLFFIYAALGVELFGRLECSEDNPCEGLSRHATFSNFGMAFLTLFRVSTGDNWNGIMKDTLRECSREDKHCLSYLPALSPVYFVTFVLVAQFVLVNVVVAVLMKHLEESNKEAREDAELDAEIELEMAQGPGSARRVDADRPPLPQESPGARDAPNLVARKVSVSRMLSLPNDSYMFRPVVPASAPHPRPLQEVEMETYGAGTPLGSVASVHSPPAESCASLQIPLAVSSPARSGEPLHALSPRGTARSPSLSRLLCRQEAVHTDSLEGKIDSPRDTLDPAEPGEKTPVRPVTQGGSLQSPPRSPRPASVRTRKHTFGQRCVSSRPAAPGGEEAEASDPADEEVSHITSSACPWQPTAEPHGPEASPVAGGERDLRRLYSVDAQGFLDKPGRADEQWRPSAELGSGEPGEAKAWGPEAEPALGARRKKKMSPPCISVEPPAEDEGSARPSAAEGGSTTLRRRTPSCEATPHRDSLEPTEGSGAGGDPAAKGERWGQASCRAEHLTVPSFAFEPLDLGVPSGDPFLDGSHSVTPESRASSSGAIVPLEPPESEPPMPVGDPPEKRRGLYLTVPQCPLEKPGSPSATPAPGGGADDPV
PostGolgi ctrl = growth of the yeast control strain, post-Golgi counter-screen. efflux-deficient yeast background strain, growth absorbance A615, 16 h. inhibition, % at 10 µM. actives 5% (n = 98,000). AID 738
Ecoli tolC = growth inhibitors of E. coli BW25113 tolC mutant. OD615. growth inhibition, % at 10 µM (by protocol). actives 2.2% (n = 65,000);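 active = growth inhibition at or above a cutoff equal to the mean over every tested compound plus 3 SD, cut at about 60% in these data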;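 also: growth measured after 20 h incubation at 37 °C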
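Doses: one dose of 10 µM final / Material: E. coli BW25113 ΔtolC::kan, tolC deletion mutant strain / Buffer or medium: LB with kanamycin 50 µg/mL / Evaluation: percent growth inhibition / Detection: optical density read at 615 nm / Incubation: 37 °C, 20 h exposure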
PostGolgi yeast = growth inhibition of a yeast mutant, post-Golgi transport screen. actives 0.9% (n = 98,000). post-Golgi transport phenotypic cell assay. inhibition, % at 10 µM;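 also: yeast cells grown in 1536-well plates; yeast grown about 18 h at 30C before absorbance read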
PTK2B oligo ant = antagonists of human Pyk2 oligomerization | Q14289 | Q293 cells, Pyk2 FERM NanoBiT luminescence; active compounds read low | z-score (the deposit names both 25 µM and 10 µM) | actives 0.83% (n = 99,000) | AID 1347419;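 active = Z-score of -3 or lower, scaled per plate to the spread of control and sample wells; inactive = z-score above -3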;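 also: negative z-score means lost luminescence so less FERM oligomerization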
Numbers stand for hits; 0 = inactive; - = no result shown. This is a sample that favours compounds with a hit; in the whole collection about 8.7% have one here. Rule as the data show it, unless noted: active = inhibition above about 30%; inactive = the rest.

SMILES | E coli WT exp | Cav3 T inh | PostGolgi ctrl | Ecoli tolC | PostGolgi yeast | PTK2B oligo ant
COc1ccccc1N1CCN(C2CCN(C(=O)c3cc(OC)c(OC)c(OC)c3)CC2)CC1 | 0 | 0 | 0 | 0 | 36 | 0
Nc1ccc(Oc2ccc3nc(-c4ccccc4)c(-c4ccccc4)nc3c2)cc1 | 0 | 0 | 56 | - | 103 | -
Cc1csc(NC(=O)c2sc3nc(-c4cccs4)ccc3c2N)n1 | 0 | -5.44 | 0 | 0 | 0 | -
CCOC(=O)C1CCN(Cc2ccc(F)cc2)CC1 | - | 0 | - | 0 | - | 0
COc1ccc2cc(CCNC(=O)c3ccc4c(c3)OCO4)c(=O)[nH]c2c1 | 0 | - | 30 | 0 | 0 | -
CCOc1ccccc1-n1c(SCC(=O)N(CC)CC)nnc1-c1ccccn1 | 0 | 0 | 40.1 | 0 | 0 | 0
CCn1c(C(=O)N2CCc3ccccc3C2)cc2sccc21 | 0 | -5.6 | 0 | 0 | 0 | -
O=C(NNC(=S)NC(=O)c1cccnc1)c1ccccc1 | 53.0 | 0 | 0 | - | 0 | 0
Cc1cc(C)c(S(=O)(=O)N2CCOC2CNC(=O)C(=O)NCCc2c[nH]c3ccccc23)c(C)c1 (configuration not stated) | - | 0 | - | - | - | -
O=S(=O)(Nc1ccc(N2CCCCC2)cc1)c1cccc2cccnc12 | 0 | 0 | 38 | 0 | 0 | 0
CN(Cc1ccccc1)Cc1nc2c(c(=O)n(C)c(=O)n2C)n1Cc1ccccc1Cl | 0 | 0 | 40 | 0 | 0 | 0
CCc1ccccc1N1CCN(S(=O)(=O)c2ccc(F)c(C)c2)CC1 | 0 | 0 | 0 | 0 | 0 | -3.3
Cc1c(NC(=O)c2ccc(N3CCCC3)c([N+](=O)[O-])c2)cccc1-c1nc2ccccc2s1 | 0 | -4.6 | 0 | - | 0 | 0
O=C(NCc1ccccn1)c1ccc(N2CCCC2=O)cc1 | 0 | 0 | 0 | 0 | 0 | 0
CC(C)C1Cc2c(sc3c2c(=O)n(Cc2ccccc2)c2nncn32)CO1 (configuration not stated) | 0 | 0 | 42.8 | 0 | 0 | 0
NC1=NC(c2ccc(F)cc2)n2c(nc3ccccc32)N1 (configuration not stated) | 0 | 0 | 0 | 0 | 0 | 0
O=c1ccc(NS(=O)(=O)c2ccccc2)cn1Cc1ccc(Cl)c(Cl)c1 | 0 | 0 | 0 | - | 0 | 0
CCOc1cc2[nH]c(=O)n(CCCCC(=O)NC3CCCCC3)c(=O)c2cc1OCC | - | - | - | 0 | - | -
Cc1ccc2[nH]cc(CCNC(=O)c3cccnc3)c2c1 | 0 | 0 | 0 | - | 0 | 0
O=C(CSc1nnc(Cc2cccs2)n1-c1ccccc1)NCc1ccc2c(c1)OCO2 | 0 | -4.7 | 0 | 0 | 0 | 0
CCCNS(=O)(=O)c1ccc(CCC(=O)N2CCN(c3ccc(OC)cc3)CC2)cc1 | 0 | 0 | 53 | - | 0 | 0
O=C(c1ccccc1NS(=O)(=O)c1ccc2c(c1)OCCO2)N1CCOCC1 | - | 0 | - | - | - | 0
O=C1CN(C(=O)c2ccco2)c2ccccc2N1 | 0 | 0 | 0 | - | 0 | 0
O=C(CSCc1ccc(Cl)cc1)Nc1ccc2c(c1)OCO2 | - | -5.65 | - | - | - | 0
Cc1ccc(S(=O)(=O)Nc2cc(-c3nn(C)c(=O)c4ccccc34)ccc2N2CCOCC2)cc1 | 0 | 0 | 0 | - | 0 | 0
SMILES | E coli WT exp | Cav3 T inh | PostGolgi ctrl | Ecoli tolC | PostGolgi yeast | PTK2B oligo ant
Cc1cc(NC(=O)c2sccc2C)n(-c2cccc(Cl)c2)n1 | 0 | 0 | 0 | 0 | 0 | 0
O=C(NCCc1c[nH]c2ccccc12)C(=O)NCC1OCCN1S(=O)(=O)c1ccc(F)cc1 (configuration not stated) | - | -5.9 | - | - | - | -
COc1ccc(C(=O)Nc2nnc(C(F)(F)F)s2)cc1 | 0 | 0 | 42 | 0 | 0 | 0
O=C(c1ccco1)N1CCN(c2nnc(-c3ccccc3)c3ccccc23)CC1 | 0 | 0 | 0 | - | 0 | 0
COc1cccc(C(=O)NCC2CCCO2)c1 (configuration not stated) | 0 | - | 0 | 0 | 0 | -
Clc1ccc2nc(CN3CCCCC3)cn2c1 | 0 | 0 | 0 | 0 | 0 | 0
CC1Cc2ccccc2N1S(=O)(=O)c1cccs1 (configuration not stated) | 0 | 0 | 0 | 0 | 0 | 0
Cc1[nH]nc2c1C1(C(=O)N(Cc3ccc(Cl)cc3)c3ccccc31)C(C#N)=C(N)O2 (configuration not stated) | 0 | 0 | 0 | 0 | 0 | 0
COc1cc2c(cc1OC)C(c1ccc(-c3cc(Cl)ccc3Cl)o1)=NCC2 | 0 | 0 | 52.4 | - | 0 | 0
O=C(CCc1ccccc1)NNC(=S)NC(=O)c1ccccc1 | 63.0 | 0 | 32.4 | - | 0 | 0
O=C(NC(=S)NCCc1ccccc1)c1ccccc1 | 0 | 0 | 0 | - | 0 | 0
COc1ccc(NS(=O)(=O)c2cc([N+](=O)[O-])ccc2N/N=C\c2c(C)[nH]c3ccccc23)cc1 | 0 | 0 | 0 | - | 0 | 0
CCC1CCCCN1CCCNC(=O)Cn1nc(-c2ccc(C)cc2)ccc1=O (configuration not stated) | 0 | - | 0 | 0 | 0 | 0
Cc1cccc(N2CCN(C(c3cccs3)c3nnnn3C(C)(C)C)CC2)c1C (configuration not stated) | 0 | -6.4 | 40 | 0 | 0 | 0
O=C(Cn1cc(C(=O)c2ccco2)c2ccccc21)Nc1ccccc1 | 0 | 0 | 0 | - | 0 | 0
COc1cc(C(=O)NCCC(=O)NC2CCCCCCC2)cc(OC)c1OC | 0 | 0 | 0 | 0 | 0 | 0
Cc1ccc2[nH]c(=O)c(CN(CCc3ccccc3)Cc3nnnn3CC3CCCO3)cc2c1 (configuration not stated) | 0 | -3.65 | 0 | 0 | 0 | 0
CC1=CC(C)=Nc2ccccc2N1 | 0 | 0 | 0 | - | 0 | 0
CSc1nsc(SCC(=O)Nc2cccc(C(C)=O)c2)n1 | 0 | 0 | 0 | 0 | 0 | 0
CCOC(=O)C1Cn2c(nc3c(c2=O)C2(CCCC2)Cc2ccccc2-3)S1 (configuration not stated) | 0 | -5.4 | 38 | 0 | 0 | 0
CCOc1ccc(N2C(=O)CC(Sc3ncccn3)C2=O)cc1 (configuration not stated) | 0 | 0 | 0 | 0 | 0 | 0
CCN(CC(=O)c1c(N)n(C)c(=O)n(C)c1=O)c1cccc2ccccc12 | - | - | - | - | - | 0
c1ccc(-c2noc(CSc3nnc(Cc4cccs4)n3-c3ccccc3)n2)cc1 | 0 | -4.65 | 0 | 0 | 0 | 0
O=C(COc1ccc(S(=O)(=O)NC2CCCC2)cc1)N1CCCCCC1 | 0 | 0 | 0 | 0 | 0 | 0
COC(=O)c1nn(-c2ccccc2)c(-c2ccccc2)c1C(=O)c1ccccc1 | 0 | -7.8 | 0 | - | 0 | -3.3
C=CCNc1nnc(SC2CC(=O)N(c3ccc(OCCC)cc3)C2=O)s1 (configuration not stated) | 0 | 3.3 | 0 | - | 0 | 0
COC(=O)c1ccc(C2C(C(C)=O)=C(O)C(=O)N2CCO)cc1 (configuration not stated) | 0 | 0 | 0 | 0 | 0 | 0
